Assay results published in ChEMBL document CHEMBL3734696, “Discovery of novel 5-fluoro-N(2),N(4)-diphenylpyrimidine-2,4-diamines as potent inhibitors against CDK2 and CDK9” (Medchemcomm, 2015).

Experiments:
A549 = assay: Antiproliferative activity against human A549 cells after 3 days by SRB method; format: functional; conditions: A549, 72 h
How it was run: (§1)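 Freshly trypsinized cells seeded at 1500–7500 per well with compound added from DMSO-diluted stock. After 3 days, attached cells fixed with cold 50% TCA, stained with 0.4% SRB, and bound dye solubilized. Value is the mean of three independent determinations.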

[1] = Antiproliferative activity against human DU145 cells after 3 days by SRB method; format: functional; conditions: DU-145, 72 h; how it was run: as §1
[2] = Antiproliferative activity against human KBVIN cells after 3 days by SRB method; format: functional; conditions: 72 h; how it was run: as §1
CDK9/cyclin T1 = CDK9/cyclin T1 (Homo sapiens, UniProt P50750); assay: Inhibition of CDK9/Cyclin-T1 (unknown origin) using UlightCFFKNIVTPRTPPPSQGK-amide substrate after 90 mins by […]; format: protein-complex assay
Sequence of CDK9/cyclin T1 (O60563 whole entry): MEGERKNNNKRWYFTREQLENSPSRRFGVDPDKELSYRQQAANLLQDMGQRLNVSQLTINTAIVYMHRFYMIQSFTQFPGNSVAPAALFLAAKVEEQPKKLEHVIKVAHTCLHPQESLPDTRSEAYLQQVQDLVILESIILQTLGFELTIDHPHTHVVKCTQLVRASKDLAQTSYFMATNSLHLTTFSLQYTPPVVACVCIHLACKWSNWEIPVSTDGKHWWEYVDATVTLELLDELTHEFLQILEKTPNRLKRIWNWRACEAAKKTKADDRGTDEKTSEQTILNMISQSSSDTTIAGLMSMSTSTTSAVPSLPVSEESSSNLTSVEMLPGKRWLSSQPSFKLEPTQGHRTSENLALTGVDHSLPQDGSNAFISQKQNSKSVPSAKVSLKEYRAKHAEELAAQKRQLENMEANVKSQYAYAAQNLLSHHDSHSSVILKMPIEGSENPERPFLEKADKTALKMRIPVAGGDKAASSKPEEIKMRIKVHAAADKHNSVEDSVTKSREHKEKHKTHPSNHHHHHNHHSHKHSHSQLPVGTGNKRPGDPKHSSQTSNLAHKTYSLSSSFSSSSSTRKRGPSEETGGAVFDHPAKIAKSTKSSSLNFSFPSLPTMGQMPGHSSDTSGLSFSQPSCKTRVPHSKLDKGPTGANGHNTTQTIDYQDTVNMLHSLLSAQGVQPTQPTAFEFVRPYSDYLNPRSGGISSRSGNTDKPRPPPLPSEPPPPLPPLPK
Sequence of CDK9/cyclin T1 (P50750 whole entry): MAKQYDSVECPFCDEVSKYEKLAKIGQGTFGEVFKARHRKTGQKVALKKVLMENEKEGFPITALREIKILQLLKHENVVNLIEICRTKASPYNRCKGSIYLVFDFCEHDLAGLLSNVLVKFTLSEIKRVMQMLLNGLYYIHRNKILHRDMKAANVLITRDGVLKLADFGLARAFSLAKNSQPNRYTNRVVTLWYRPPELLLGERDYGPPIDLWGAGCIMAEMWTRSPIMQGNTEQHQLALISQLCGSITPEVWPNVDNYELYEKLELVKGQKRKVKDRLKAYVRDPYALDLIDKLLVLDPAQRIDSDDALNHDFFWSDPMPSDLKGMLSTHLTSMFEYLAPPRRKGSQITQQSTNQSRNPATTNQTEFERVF

[3] = test system: Human immunodeficiency virus 1; assay: Antiviral activity against Human immunodeficiency virus 1 NL 4-3 infected in MT4 cells measured on day 4 post infection by p24 assay; format: functional, organism-based; conditions: Human immunodeficiency virus 1, NL 4-3, MT4, 96 h
MT4 = assay: Cytotoxicity against human MT4 cells; format: cell-based
[4] = Therapeutic index, ratio of IC50 for human MT4 cells to EC50 for Human immunodeficiency virus 1 NL 4-3; format: cell-based; conditions: read-out: Ratio IC50/EC50
[5] = molecular target: Cyclin-dependent kinase 2/cyclin E1 (Homo sapiens, UniProt P24941); assay: Inhibition of CDK2/cyclin E1 (unknown origin) expressed in Sf9 insect cells using UlightCFFKNIVTPRTPPPSQGK-amide substrate after 15 mins by […]

GI50 (A549) [µM] | IC50 (CDK9/cyclin T1) [µM] | EC50 [3] [µM] | IC50 [5] [µM] | Compound | GI50 [1] [µM] | GI50 [2] [µM] | IC50 (MT4) [µM] | selectivity ratio [4]
17.4 | – | – | – | O=C(Nc1cc(Cl)cc(Cl)c1)c1cccc(Nc2ncc(F)c(Nc3ccc(F)cc3)n2)c1 | 17.5 | 20.7 | – | –
1.09 | 0.33 | 1.37 | 5.85 | Fc1cnc(Nc2cccc(N3CCOCC3)c2)nc1Nc1c(F)cccc1F | 4.24 | > 10 | 10.2 | 7.45
> 10 | – | – | – | O=C(Nc1ccc(C(F)(F)F)cc1)c1cccc(Nc2ncc(F)c(Nc3ccc(F)cc3)n2)c1 | > 10 | > 10 | – | –
11 | – | – | – | COc1ccc(NC(=O)c2cccc(Nc3ncc(F)c(Nc4ccc(F)cc4)n3)c2)cc1 | > 10 | 15.7 | – | –
9.96 | 15.6 | 7.08 | 60.6 | CC(=O)N1CCCN(C(=O)c2cccc(Nc3ncc(F)c(Nc4ccc(F)cc4)n3)c2)CC1 | 15.7 | 16.7 | – | 2.18
> 10 | – | – | – | CN(C)c1ccc(C(=O)Nc2cccc(Nc3ncc(F)c(Nc4ccc(F)cc4)n3)c2)cc1 | > 10 | > 10 | – | –
1.13 | > 10 | – | > 10 | COc1ccc(N2CCN(C)CC2)cc1Nc1ncc(F)c(Nc2ccc(F)cc2)n1 | 0.91 | 0.91 | – | –
1.33 | 2.45 | – | 1.24 | CN1CCC(C(=O)Nc2cccc(Nc3ncc(F)c(Nc4ccc(F)cc4)n3)c2)CC1 | 1.15 | 11.9 | – | –
9.07 | 11.3 | – | 22.1 | CN1CCN(C(=O)c2cccc(Nc3ncc(F)c(Nc4ccc(F)cc4)n3)c2)CC1 | 10.9 | 12.3 | – | –
11.8 | – | – | – | O=C(NCCO)c1cccc(Nc2ncc(F)c(Nc3ccc(F)cc3)n2)c1 | 13.4 | 21.4 | – | –
13.8 | – | – | – | COc1cc(NC(=O)c2cccc(Nc3ncc(F)c(Nc4ccc(F)cc4)n3)c2)cc(OC)c1 | 13.7 | 12.7 | – | –
18.3 | – | – | – | COc1ccc(N2CCOCC2)cc1Nc1ncc(F)c(Nc2ccc(F)cc2)n1 | > 10 | > 10 | – | –
2.05 | 2.02 | – | 3.27 | COCC(=O)Nc1cccc(Nc2ncc(F)c(Nc3ccc(F)cc3)n2)c1 | 4.46 | 3.94 | – | –
12.9 | – | – | – | O=C(Nc1ccc2c(c1)OCO2)c1cccc(Nc2ncc(F)c(Nc3ccc(F)cc3)n2)c1 | 11.6 | 12 | – | –
12.2 | – | – | – | CS(=O)(=O)N1CCN(C(=O)c2cccc(Nc3ncc(F)c(Nc4ccc(F)cc4)n3)c2)CC1 | 17.9 | > 10 | – | –
1.65 | 2.57 | – | 15.3 | O=C(Nc1cccc(Nc2ncc(F)c(Nc3ccc(F)cc3)n2)c1)c1ccncc1 | 4.33 | 4.57 | – | –
7.25 | – | – | – | O=C(Nc1cccc(Nc2ncc(F)c(Nc3ccc(F)cc3)n2)c1)c1cccc([N+](=O)[O-])c1 | 12.6 | 11.3 | – | –
> 10 | – | – | – | O=C(Nc1nccs1)c1cccc(Nc2ncc(F)c(Nc3ccc(F)cc3)n2)c1 | > 10 | > 10 | – | –
1.45 | 1.72 | – | 4.65 | CN(C)CCNC(=O)c1cccc(Nc2ncc(F)c(Nc3ccc(F)cc3)n2)c1 | 4.34 | 7.26 | – | –
13.2 | – | – | – | O=C(c1cccc(Nc2ncc(F)c(Nc3ccc(F)cc3)n2)c1)N1CCCCC1 | 13 | 13.8 | – | –
10.1 | – | – | – | Cn1ccnc1NC(=O)c1cccc(Nc2ncc(F)c(Nc3ccc(F)cc3)n2)c1 | 15.1 | 13.1 | – | –
10.3 | – | – | – | O=C(Nc1cccc(Nc2ncc(F)c(Nc3ccc(F)cc3)n2)c1)c1cnccn1 | 26.4 | 20.1 | – | –
15.3 | – | – | – | O=C(Nc1ccccn1)c1cccc(Nc2ncc(F)c(Nc3ccc(F)cc3)n2)c1 | 15.1 | 13.7 | – | –
11.6 | – | – | – | Fc1cnc(Nc2cccc(N3CCOCC3)c2)nc1Nc1cc(Cl)cc(Cl)c1 | > 10 | 22.5 | – | –
> 10 | – | – | – | O=C(Nc1ccc(N2CCOCC2)cc1)c1cccc(Nc2ncc(F)c(Nc3ccc(F)cc3)n2)c1 | > 10 | > 10 | – | –
11.2 | – | – | – | O=C(c1cccc(Nc2ncc(F)c(Nc3ccc(F)cc3)n2)c1)N1CCOCC1 | 11.9 | 13.1 | – | –
37.8 | – | – | – | O=C(Nc1cccc(Nc2ncc(F)c(Nc3ccc(F)cc3)n2)c1)c1ccccc1 | > 10 | > 10 | – | –
12 | – | – | – | Fc1cnc(Nc2cccc(N3CCOCC3)c2)nc1Nc1ccc(Cl)c(Cl)c1 | > 10 | > 10 | – | –
3.83 | – | – | – | Fc1ccc(Nc2nc(Nc3cccc(N4CCOCC4)c3)ncc2F)cc1 | > 10 | > 10 | – | –
0.14 | – | 0.015 | – | CN1CC[C@H](c2c(O)cc(O)c3c(=O)cc(-c4ccccc4Cl)oc23)[C@H](O)C1 [ALVOCIDIB] | 0.15 | 0.18 | 0.067 | –
